Activity calls are given as the source filed them. The rule behind the calls is not given here.
Experiments:
Format in all cases: functional
[1] = test system: Histoplasma capsulatum; experiment: Antifungal activity against Histoplasma capsulatum Darling isolate 1106 at 100 ug/ml after 3 weeks (reference value: 31 mm); conditions: Darling isolate 1106, 504 h, read-out: DIZ
[2] = test system: Histoplasma capsulatum; experiment: Antifungal activity against Histoplasma capsulatum Darling isolate 1106 at 1 ug/ml after 2 weeks (reference value: 25 mm); conditions: Darling isolate 1106, 336 h, read-out: DIZ
[3] = test system: Histoplasma capsulatum; experiment: Antifungal activity against Histoplasma capsulatum Darling isolate 1098 at 40 ug/ml after 3 weeks (reference value: 28 mm); conditions: Darling isolate 1098, 504 h, read-out: DIZ
[4] = test system: Blastomyces dermatitidis; experiment: Antifungal activity against Blastomyces dermatitidis Gilchrist & Stokes isolate 1107 at 80 ug/ml after 2 weeks (reference value: 35 mm); conditions: Gilchrist & Stokes isolate 1107, 336 h, read-out: DIZ
Outline: (§1)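 Mycelial phase grown on Sabouraud dextrose agar at 25°C. Agar pH was set to 6 before the test solution was added and was 5.0-5.5 after. Test solutions contained HOAc and Me2SO, and solvent and blank controls were included. Each quadrant was center-inoculated with a 2 × 2 mm piece of a 2-week-old mycelial culture. Colony diameter was measured weekly for 3 weeks and reported as total increments (mm). Duplicates were run.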

[5] = test system: Histoplasma capsulatum; experiment: Antifungal activity against Histoplasma capsulatum Darling isolate 1106 at 80 ug/ml after 1 week (reference value: 14 mm); conditions: Darling isolate 1106, 168 h, read-out: DIZ
[6] = test system: Histoplasma capsulatum; experiment: Antifungal activity against Histoplasma capsulatum Darling isolate 1106 at 1 ug/ml after 3 weeks (reference value: 31 mm); conditions: Darling isolate 1106, 504 h, read-out: DIZ
[7] = test system: Blastomyces dermatitidis; experiment: Antifungal activity against Blastomyces dermatitidis Gilchrist & Stokes isolate 1099 at 10 ug/ml after 1 week (reference value: 14 mm); outline: as §1
[8] = test system: Blastomyces dermatitidis; experiment: Antifungal activity against Blastomyces dermatitidis Gilchrist & Stokes isolate 1107 at 40 ug/ml after 1 week (reference value: 20 mm)
[9] = test system: Blastomyces dermatitidis; experiment: Antifungal activity against Blastomyces dermatitidis Gilchrist & Stokes isolate 1099 at 60 ug/ml after 2 weeks (reference value: 27 mm); outline: as §1
[10] = test system: Histoplasma capsulatum; experiment: Antifungal activity against Histoplasma capsulatum Darling isolate 1098 at 60 ug/ml after 1 week (reference value: 12 mm); conditions: Darling isolate 1098, 168 h, read-out: DIZ
[11] = test system: Blastomyces dermatitidis; experiment: Antifungal activity against Blastomyces dermatitidis Gilchrist & Stokes isolate 1099 at 40 ug/ml after 1 week (reference value: 14 mm)
[12] = test system: Blastomyces dermatitidis; experiment: Antifungal activity against Blastomyces dermatitidis Gilchrist & Stokes isolate 1099 at 10 ug/ml after 3 weeks (reference value: 34 mm); conditions: Gilchrist & Stokes isolate 1099, 504 h, read-out: DIZ; outline: as §1
[13] = test system: Histoplasma capsulatum; experiment: Antifungal activity against Histoplasma capsulatum Darling isolate 1106 at 10 ug/ml after 3 weeks (reference value: 31 mm); conditions: Darling isolate 1106, 504 h, read-out: DIZ
[14] = test system: Histoplasma capsulatum; experiment: Antifungal activity against Histoplasma capsulatum Darling isolate 1098 at 80 ug/ml after 3 weeks (reference value: 28 mm); conditions: Darling isolate 1098, 504 h, read-out: DIZ
[15] = test system: Blastomyces dermatitidis; experiment: Antifungal activity against Blastomyces dermatitidis Gilchrist & Stokes isolate 1099 at 80 ug/ml after 1 week (reference value: 14 mm)
[16] = test system: Histoplasma capsulatum; experiment: Antifungal activity against Histoplasma capsulatum Darling isolate 1106 at 100 ug/ml after 1 week (reference value: 14 mm)
[17] = test system: Blastomyces dermatitidis; experiment: Antifungal activity against Blastomyces dermatitidis Gilchrist & Stokes isolate 1099 at 40 ug/ml after 2 weeks (reference value: 27 mm); conditions: Gilchrist & Stokes isolate 1099, 336 h, read-out: DIZ; outline: as §1
[18] = test system: Blastomyces dermatitidis; experiment: Antifungal activity against Blastomyces dermatitidis Gilchrist & Stokes isolate 1107 at 10 ug/ml after 2 weeks (reference value: 35 mm); conditions: Gilchrist & Stokes isolate 1107, 336 h, read-out: DIZ; outline: as §1
[19] = test system: Histoplasma capsulatum; experiment: Antifungal activity against Histoplasma capsulatum Darling isolate 1098 at 100 ug/ml after 1 week (reference value: 12 mm)
[20] = test system: Histoplasma capsulatum; experiment: Antifungal activity against Histoplasma capsulatum Darling isolate 1106 at 60 ug/ml after 1 week (reference value: 14 mm); conditions: Darling isolate 1106, 168 h, read-out: DIZ
[21] = test system: Blastomyces dermatitidis; experiment: Antifungal activity against Blastomyces dermatitidis Gilchrist & Stokes isolate 1107 at 80 ug/ml after 1 week (reference value: 20 mm)
[22] = test system: Blastomyces dermatitidis; experiment: Antifungal activity against Blastomyces dermatitidis Gilchrist & Stokes isolate 1099 at 60 ug/ml after 3 weeks (reference value: 34 mm); conditions: Gilchrist & Stokes isolate 1099, 504 h, read-out: DIZ; outline: as §1
[23] = test system: Histoplasma capsulatum; experiment: Antifungal activity against Histoplasma capsulatum Darling isolate 1106 at 60 ug/ml after 3 weeks (reference value: 31 mm); conditions: Darling isolate 1106, 504 h, read-out: DIZ
[24] = test system: Blastomyces dermatitidis; experiment: Antifungal activity against Blastomyces dermatitidis Gilchrist & Stokes isolate 1107 at 20 ug/ml after 1 week (reference value: 20 mm); outline: as §1
[25] = test system: Histoplasma capsulatum; experiment: Antifungal activity against Histoplasma capsulatum Darling isolate 1098 at 40 ug/ml after 1 week (reference value: 12 mm); conditions: Darling isolate 1098, 168 h, read-out: DIZ
[26] = test system: Blastomyces dermatitidis; experiment: Antifungal activity against Blastomyces dermatitidis Gilchrist & Stokes isolate 1107 at 60 ug/ml after 1 week (reference value: 20 mm)
[27] = test system: Histoplasma capsulatum; experiment: Antifungal activity against Histoplasma capsulatum Darling isolate 1106 at 10 ug/ml after 2 weeks (reference value: 25 mm); conditions: Darling isolate 1106, 336 h, read-out: DIZ
[28] = test system: Blastomyces dermatitidis; experiment: Antifungal activity against Blastomyces dermatitidis Gilchrist & Stokes isolate 1107 at 40 ug/ml after 3 weeks (reference value: 40 mm); conditions: Gilchrist & Stokes isolate 1107, 504 h, read-out: DIZ; outline: as §1
[29] = test system: Histoplasma capsulatum; experiment: Antifungal activity against Histoplasma capsulatum Darling isolate 1098 at 100 ug/ml after 3 weeks (reference value: 28 mm); conditions: Darling isolate 1098, 504 h, read-out: DIZ
[30] = test system: Blastomyces dermatitidis; experiment: Antifungal activity against Blastomyces dermatitidis Gilchrist & Stokes isolate 1099 at 20 ug/ml after 2 weeks (reference value: 27 mm); conditions: Gilchrist & Stokes isolate 1099, 336 h, read-out: DIZ
[31] = test system: Histoplasma capsulatum; experiment: Antifungal activity against Histoplasma capsulatum Darling isolate 1106 at 20 ug/ml after 3 weeks (reference value: 31 mm); conditions: Darling isolate 1106, 504 h, read-out: DIZ
[32] = test system: Blastomyces dermatitidis; experiment: Antifungal activity against Blastomyces dermatitidis Gilchrist & Stokes isolate 1107 at 20 ug/ml after 3 weeks (reference value: 40 mm); conditions: Gilchrist & Stokes isolate 1107, 504 h, read-out: DIZ
[33] = test system: Blastomyces dermatitidis; experiment: Antifungal activity against Blastomyces dermatitidis Gilchrist & Stokes isolate 1107 at 20 ug/ml after 2 weeks (reference value: 35 mm); conditions: Gilchrist & Stokes isolate 1107, 336 h, read-out: DIZ
[34] = test system: Histoplasma capsulatum; experiment: Antifungal activity against Histoplasma capsulatum Darling isolate 1098 at 20 ug/ml after 3 weeks (reference value: 28 mm); conditions: Darling isolate 1098, 504 h, read-out: DIZ
[35] = test system: Blastomyces dermatitidis; experiment: Antifungal activity against Blastomyces dermatitidis Gilchrist & Stokes isolate 1099 at 20 ug/ml after 3 weeks (reference value: 34 mm); conditions: Gilchrist & Stokes isolate 1099, 504 h, read-out: DIZ
[36] = Gilchrist & Stokes isolate 1099, 168 h, read-out: DIZ
[37] = Gilchrist & Stokes isolate 1107, 168 h, read-out: DIZ

C[C@@H]1[C@H](O)[C@@H](C)/C=C/C=C/C=C/C=C/C=C/C=C/C=C/[C@H](O[C@@H]2O[C@H](C)[C@@H](O)[C@H](N)[C@@H]2O)C[C@@H]2O[C@](O)(C[C@@H](O)C[C@@H](O)[C@H](O)CC[C@@H](O)C[C@@H](O)CC(=O)O[C@H]1C)C[C@H](O)[C@H]2C(=O)O [AMPHOTERICIN B]
zone of inhibition at 100 µg/mL [1]: 10 mm | zone of inhibition at 1 µg/mL [2]: 18 mm | zone of inhibition at 40 µg/mL [3]: 16 mm | zone of inhibition at 80 µg/mL [4]: 10 mm | zone of inhibition at 80 µg/mL [5]: 5 mm | zone of inhibition at 1 µg/mL [6]: 24 mm | Activity [7]: Active | Activity [8]: inactive | Activity [9]: Active | zone of inhibition at 60 µg/mL [10]: 4 mm | Activity [11]: Active | zone of inhibition at 10 µg/mL [12]: 11 mm | zone of inhibition at 10 µg/mL [13]: 17 mm | zone of inhibition at 80 µg/mL [14]: 14 mm | Activity [15]: Active | Activity [16]: inactive | zone of inhibition at 40 µg/mL [17]: 2 mm | zone of inhibition at 10 µg/mL [18]: 9 mm | Activity [19]: inactive | zone of inhibition at 60 µg/mL [20]: 6 mm | Activity [21]: inactive | zone of inhibition at 60 µg/mL [22]: 4 mm | zone of inhibition at 60 µg/mL [23]: 13 mm | Activity [24]: inactive | zone of inhibition at 40 µg/mL [25]: 5 mm | Activity [26]: inactive | zone of inhibition at 10 µg/mL [27]: 12 mm | zone of inhibition at 40 µg/mL [28]: 13 mm | zone of inhibition at 100 µg/mL [29]: 14 mm

CS[C@@]1(C)CC[C@@H]2CCCCN2C1O (some centres not stated)
zone of inhibition at 20 µg/mL [30]: 26 mm | zone of inhibition at 20 µg/mL [31]: 26 mm | zone of inhibition at 100 µg/mL [1]: 26 mm | zone of inhibition at 40 µg/mL [3]: 30 mm | zone of inhibition at 20 µg/mL [32]: 40 mm | zone of inhibition at 80 µg/mL [4]: 29 mm | zone of inhibition at 80 µg/mL [5]: 10 mm | zone of inhibition at 10 µg/mL [7, 36]: 16 mm | zone of inhibition at 20 µg/mL [33]: 34 mm | zone of inhibition at 40 µg/mL [8, 37]: 20 mm | zone of inhibition at 60 µg/mL ([9]; Gilchrist & Stokes isolate 1099, 336 h, read-out: DIZ): 25 mm | zone of inhibition at 60 µg/mL [10]: 9 mm | zone of inhibition at 40 µg/mL [11, 36]: 13 mm | zone of inhibition at 10 µg/mL [12]: 38 mm | zone of inhibition at 10 µg/mL [13]: 26 mm | zone of inhibition at 80 µg/mL [14]: 30 mm | zone of inhibition at 20 µg/mL [34]: 31 mm | zone of inhibition at 80 µg/mL [15, 36]: 13 mm | zone of inhibition at 100 µg/mL ([16]; Darling isolate 1106, 168 h, read-out: DIZ): 9 mm | zone of inhibition at 40 µg/mL [17]: 26 mm | zone of inhibition at 10 µg/mL [18]: 33 mm | zone of inhibition at 20 µg/mL [35]: 35 mm | zone of inhibition at 100 µg/mL ([19]; Darling isolate 1098, 168 h, read-out: DIZ): 8 mm | zone of inhibition at 60 µg/mL [20]: 10 mm | zone of inhibition at 80 µg/mL [21, 37]: 18 mm | zone of inhibition at 60 µg/mL [22]: 32 mm | zone of inhibition at 60 µg/mL [23]: 27 mm | zone of inhibition at 20 µg/mL [24, 37]: 21 mm | zone of inhibition at 40 µg/mL [25]: 9 mm | zone of inhibition at 60 µg/mL [26, 37]: 20 mm | zone of inhibition at 10 µg/mL [27]: 21 mm | zone of inhibition at 40 µg/mL [28]: 40 mm | zone of inhibition at 100 µg/mL [29]: 30 mm
